Assay results: ChEMBL document CHEMBL4373711, “Development of 3,5-Dinitrophenyl-Containing 1,2,4-Triazoles and Their Trifluoromethyl Analogues as Highly Efficient Antitubercular Agents Inhibiting Decaprenylphosphoryl-β-d-ribofuranose 2'-Oxidase” (J Med Chem, 2019)
Values after ≈ are worked out from the molar mass of the structure shown. Active and inactive are the calls of the source. The calls are words filed in the database; no cut-off is given here.

Columns and labels:
Mycobacterium avium [1] = assay: Antimycobacterial activity against Mycobacterium avium CNCTC My 330/88 after 21 days; type: functional; settings: CNCTC My 330/88, 504 h
In short: (§1)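 M. avium was tested by microdilution in Šula's semisynthetic medium, with compounds dissolved in DMSO and serially diluted from 1000 down to 1. Inoculum was a 1.0 McFarland suspension diluted 10-5. Plates were incubated at 37 °C and read at 14 and 21 days. […] Isoniazid and rifampicin served as standards.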

Mycobacterium kansasii [2] = assay: Antimycobacterial activity against Mycobacterium kansasii CNCTC My 235/80 after 14 days; type: functional; settings: CNCTC My 235/80, 336 h
In short: (§2)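 Microdilution in Šula's semisynthetic medium; compounds in DMSO at 32–0.03 µM. Inoculum from 1.0 McFarland suspension diluted 10-4. […] Isoniazid and rifampicin as reference drugs.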

Mycobacterium kansasii [3] = assay: Antimycobacterial activity against Mycobacterium kansasii CNCTC My 235/80 after 21 days; type: functional; settings: CNCTC My 235/80, 504 h; in short: as §2
Mycobacterium kansasii [4] = assay: Antimycobacterial activity against Mycobacterium kansasii 6509/96 after 21 days; type: functional; settings: 6509/96, 504 h; in short: as §2
[5] = test system: Mycobacterium tuberculosis; assay: Antimycobacterial activity against Mycobacterium tuberculosis H37Rv CNCTC My 331/88 after 21 days; type: functional; settings: H37Rv CNCTC My 331/88, 504 h
In short: (§3)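 M. tuberculosis strains (H37Rv and clinical MDR/XDR isolates) tested by microdilution in Šula's semisynthetic medium. Compounds were dissolved in DMSO and tested at 32 to 0.03 µM in twofold steps. Inoculum was a 1.0 McFarland suspension diluted 10-3. Plates were incubated at 37 °C and read at 14 and 21 days.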

Mycobacterium avium [6] = assay: Antimycobacterial activity against Mycobacterium avium CNCTC My 330/88 after 14 days; type: functional; settings: CNCTC My 330/88, 336 h; in short: as §1
[7] = Cytotoxicity against human HepG2 cells assessed as cell viability at 30 uM after 48 hrs by CellTiter 96 aqueous one solution assay relative to control; type: cell-based; settings: read-out: Activity
In short: (§4)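 HepG2 (DMEM, 10% FBS, 1 mM pyruvate) or A431 (DMEM, 10% FBS) seeded 10,000 cells/well, 24 h at 37 °C, 5% CO2, then 30 µM compound for 48 h. MTS reagent 60 min, absorbance 490 nm, background subtracted; 0.1% DMSO vehicle = 100%, 10% SDS = 0% viability.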

[8] = test system: Mycobacterium tuberculosis; assay: Antimycobacterial activity against XDR Mycobacterium tuberculosis Praha 131 after 21 days; type: functional; settings: Praha 131, 504 h; in short: as §3
[9] = test system: Mycobacterium tuberculosis; assay: Antimycobacterial activity against Mycobacterium tuberculosis H37Rv CNCTC My 331/88 after 14 days; type: functional; settings: H37Rv CNCTC My 331/88, 336 h; in short: as §3
A-431 = assay: Cytotoxicity against human A431 cells assessed as reduction in cell viability after 48 hrs by CellTiter 96 aqueous one solution assay; type: cell-based; settings: A-431, 48 h
Mycobacterium kansasii [10] = assay: Antimycobacterial activity against Mycobacterium kansasii 6509/96 after 14 days; type: functional; settings: 6509/96, 336 h; in short: as §2
HepG2 = assay: Cytotoxicity against human HepG2 cells assessed as reduction in cell viability after 48 hrs by CellTiter 96 aqueous one solution assay; type: cell-based; settings: HepG2, 48 h
Mycobacterium kansasii [11] = assay: Antimycobacterial activity against Mycobacterium kansasii CNCTC My 235/80 after 7 days; type: functional; settings: CNCTC My 235/80, 168 h; in short: as §2
[12] = Cytotoxicity against human A431 cells assessed as cell viability at 30 uM after 48 hrs by CellTiter 96 aqueous one solution assay relative to control; type: cell-based, A-431; settings: read-out: Activity; in short: as §4
[13] = test system: Mycobacterium tuberculosis; assay: Antimycobacterial activity against XDR Mycobacterium tuberculosis Praha 131 after 14 days; type: functional; settings: Praha 131, 336 h; in short: as §3
Mycobacterium kansasii [14] = assay: Antimycobacterial activity against Mycobacterium kansasii 6509/96 after 7 days; type: functional; settings: 6509/96, 168 h; in short: as §2
Aspergillus flavus = assay: Antifungal activity against Aspergillus flavus CCM 8363 at highest concentration measured after 24 to 48 hrs by alamar blue dye based broth microdilution assay; type: functional, organism-based
Serratia marcescens = assay: Antibacterial activity against Serratia marcescens at highest concentration measured after 24 to 48 hrs by alamar blue dye based broth microdilution assay; type: functional, organism-based
Pseudomonas aeruginosa = assay: Antibacterial activity against Pseudomonas aeruginosa ATCC 27853 CCM 3955 at highest concentration measured after 24 to 48 hrs by alamar blue dye based broth microdilution assay; type: functional, organism-based
[15] = test system: Staphylococcus epidermidis; assay: Antibacterial activity against Staphylococcus epidermidis at highest concentration measured after 24 to 48 hrs by alamar blue dye based broth microdilution assay; type: functional, organism-based
Enterococcus faecalis = assay: Antibacterial activity against Enterococcus faecalis ATCC 29212 CCM 4224 at highest concentration measured after 24 to 48 hrs by alamar blue dye based broth microdilution assay; type: functional, organism-based
Candida parapsilosis = assay: Antifungal activity against Candida parapsilosis ATCC 22019 CCM 8260 at highest concentration measured after 24 to 48 hrs by alamar blue dye based broth microdilution assay; type: functional, organism-based
Staphylococcus aureus [16] = assay: Antibacterial activity against methicillin-resistant Staphylococcus aureus subsp. aureus ATCC 43300 CCM 4750 at highest concentration measured after 24 to 48 hrs by alamar blue dye based broth microdilution assay; type: functional, organism-based
Candida albicans = assay: Antifungal activity against Candida albicans ATCC 24433 CCM 8320 at highest concentration measured after 24 to 48 hrs by alamar blue dye based broth microdilution assay; type: functional, organism-based
Pichia kudriavzevii = assay: Antifungal activity against Candida krusei ATCC 6258 CCM8271 at highest concentration measured after 24 to 48 hrs by alamar blue dye based broth microdilution assay; type: functional, organism-based
Staphylococcus aureus [17] = assay: Antibacterial activity against Staphylococcus aureus subsp. aureus ATCC 29213 CCM 4223 at highest concentration measured after 24 to 48 hrs by alamar blue dye based broth microdilution assay; type: functional, organism-based
[18] = test system: Trichophyton interdigitale; assay: Antifungal activity against Trichophyton interdigitale ATCC 9533 CCM 8377 at highest concentration measured after 72 to 120 hrs by alamar blue dye based broth microdilution assay; type: functional
Lichtheimia corymbifera = assay: Antifungal activity against Lichtheimia corymbifera CCM 8077 at highest concentration measured after 24 to 48 hrs by alamar blue dye based broth microdilution assay; type: functional, organism-based
Candida tropicalis = assay: Antifungal activity against Candida tropicalis ATCC 750 CCM 8264 at highest concentration measured after 24 to 48 hrs by alamar blue dye based broth microdilution assay; type: functional, organism-based
Aspergillus fumigatus = assay: Antifungal activity against Aspergillus fumigatus ATCC 204305 at highest concentration measured after 24 to 48 hrs by alamar blue dye based broth microdilution assay; type: functional, organism-based
Klebsiella pneumoniae = assay: Antibacterial activity against Klebsiella pneumoniae at highest concentration measured after 24 to 48 hrs by alamar blue dye based broth microdilution assay; type: functional, organism-based
Escherichia coli = assay: Antibacterial activity against Escherichia coli ATCC 25922 CCM 3954 at highest concentration measured after 24 to 48 hrs by alamar blue dye based broth microdilution assay; type: functional, organism-based

Row | SMILES | MIC99 (Mycobacterium avium [1]) | MIC99 (Mycobacterium kansasii [2]) | MIC99 (Mycobacterium kansasii [3]) | MIC99 (Mycobacterium kansasii [4]) | MIC99 [5] | MIC99 (Mycobacterium avium [6]) | viability at 48 h, 30 µM [7] | MIC99 [8] | MIC99 [9] | IC50 (A-431) | MIC99 (Mycobacterium kansasii [10]) | IC50 (HepG2) | MIC99 (Mycobacterium kansasii [11]) | viability at 48 h, 30 µM [12] | MIC99 [13] | MIC99 (Mycobacterium kansasii [14]) | Activity (Aspergillus flavus) | Activity (Serratia marcescens) | Activity (Pseudomonas aeruginosa) | Activity [15] | further results
1 | O=[N+]([O-])c1cc(CSc2nnc(C3CCCCC3)n2Cc2ccccc2)cc(C(F)(F)F)c1 | 250 µM (≈ 119 µg/mL) | 16 µM (≈ 7.62 µg/mL) | 16 µM (≈ 7.62 µg/mL) | 32 µM (≈ 15.2 µg/mL) | 16 µM (≈ 7.62 µg/mL) | 250 µM (≈ 119 µg/mL) | 79% | 16 µM (≈ 7.62 µg/mL) | 16 µM (≈ 7.62 µg/mL) | > 30 µM | 16 µM (≈ 7.62 µg/mL) | > 30 µM | 16 µM (≈ 7.62 µg/mL) | 67% | 16 µM (≈ 7.62 µg/mL) | 16 µM (≈ 7.62 µg/mL) |  |  |  |  | 
2 | CCCSc1nnc(-c2cc([N+](=O)[O-])cc([N+](=O)[O-])c2)n1Cc1ccccc1 | 250 µM (≈ 99.9 µg/mL) | 0.25 µM (≈ 0.0999 µg/mL) | 0.25 µM (≈ 0.0999 µg/mL) | 0.5 µM (≈ 0.2 µg/mL) | 0.125 µM (≈ 0.0499 µg/mL) | 250 µM (≈ 99.9 µg/mL) | 90% | 0.125 µM (≈ 0.0499 µg/mL) | 0.06 µM (≈ 0.024 µg/mL) | > 30 µM | 0.25 µM (≈ 0.0999 µg/mL) | > 30 µM | 0.125 µM (≈ 0.0499 µg/mL) | 123% | 0.125 µM (≈ 0.0499 µg/mL) | 0.25 µM (≈ 0.0999 µg/mL) | inactive | inactive | inactive | inactive | Activity (Enterococcus faecalis): inactive; Activity (Candida parapsilosis): inactive; Activity (Staphylococcus aureus [16]): inactive; Activity (Candida albicans): inactive; Activity (Pichia kudriavzevii): inactive; Activity (Staphylococcus aureus [17]): inactive; Activity [18]: inactive; Activity (Lichtheimia corymbifera): inactive; Activity (Candida tropicalis): inactive; Activity (Aspergillus fumigatus): inactive; Activity (Klebsiella pneumoniae): inactive; Activity (Escherichia coli): inactive
3 | CCCCCCCCSc1nnc(-c2cc([N+](=O)[O-])cc([N+](=O)[O-])c2)n1Cc1ccccc1 | 250 µM (≈ 117 µg/mL) | 0.06 µM (≈ 0.0282 µg/mL) | 0.125 µM (≈ 0.0587 µg/mL) | 0.125 µM (≈ 0.0587 µg/mL) | 0.125 µM (≈ 0.0587 µg/mL) | 250 µM (≈ 117 µg/mL) | 99% | 0.25 µM (≈ 0.117 µg/mL) | 0.06 µM (≈ 0.0282 µg/mL) | > 30 µM | 0.06 µM (≈ 0.0282 µg/mL) | > 30 µM | 0.06 µM (≈ 0.0282 µg/mL) | 131% | 0.125 µM (≈ 0.0587 µg/mL) | 0.06 µM (≈ 0.0282 µg/mL) | inactive | inactive | inactive | inactive | Activity (Enterococcus faecalis): inactive; Activity (Candida parapsilosis): inactive; Activity (Staphylococcus aureus [16]): inactive; Activity (Candida albicans): inactive; Activity (Pichia kudriavzevii): inactive; Activity (Staphylococcus aureus [17]): inactive; Activity [18]: inactive; Activity (Lichtheimia corymbifera): inactive; Activity (Candida tropicalis): inactive; Activity (Aspergillus fumigatus): inactive; Activity (Klebsiella pneumoniae): inactive; Activity (Escherichia coli): inactive
4 | CO[C@H]1/C=C/O[C@@]2(C)Oc3c(C)c(O)c4c(O)c(c(/C=N/N5CCN(C)CC5)c(O)c4c3C2=O)NC(=O)/C(C)=C\C=C\[C@H](C)[C@H](O)[C@@H](C)[C@@H](O)[C@@H](C)[C@H](OC(C)=O)[C@@H]1C [RIFAMPIN] | 62 µM (≈ 51 µg/mL) | 0.25 µM (≈ 0.206 µg/mL) | 0.25 µM (≈ 0.206 µg/mL) | 0.25 µM (≈ 0.206 µg/mL) | 0.25 µM (≈ 0.206 µg/mL) | 32 µM (≈ 26.3 µg/mL) |  |  | 0.25 µM (≈ 0.206 µg/mL) |  | 0.25 µM (≈ 0.206 µg/mL) |  | 0.125 µM (≈ 0.103 µg/mL) |  | > 8 µM | 0.125 µM (≈ 0.103 µg/mL) |  |  |  |  | 
